Measurements reported in ChEMBL document CHEMBL1128640, “Thiopyranol[2,3,4-c,d]indoles as inhibitors of 5-lipoxygenase, 5-lipoxygenase-activating protein, and leukotriene C4 synthase” (J Med Chem, 1995).
pIC50: −log10 of the molar value.

Key:
[1] = biological target: T1, Polyunsaturated fatty acid 5-lipoxygenase (Homo sapiens, UniProt P09917); assay: Inhibition of Human 5-lipoxygenase
T1 sequence (P09917 whole entry): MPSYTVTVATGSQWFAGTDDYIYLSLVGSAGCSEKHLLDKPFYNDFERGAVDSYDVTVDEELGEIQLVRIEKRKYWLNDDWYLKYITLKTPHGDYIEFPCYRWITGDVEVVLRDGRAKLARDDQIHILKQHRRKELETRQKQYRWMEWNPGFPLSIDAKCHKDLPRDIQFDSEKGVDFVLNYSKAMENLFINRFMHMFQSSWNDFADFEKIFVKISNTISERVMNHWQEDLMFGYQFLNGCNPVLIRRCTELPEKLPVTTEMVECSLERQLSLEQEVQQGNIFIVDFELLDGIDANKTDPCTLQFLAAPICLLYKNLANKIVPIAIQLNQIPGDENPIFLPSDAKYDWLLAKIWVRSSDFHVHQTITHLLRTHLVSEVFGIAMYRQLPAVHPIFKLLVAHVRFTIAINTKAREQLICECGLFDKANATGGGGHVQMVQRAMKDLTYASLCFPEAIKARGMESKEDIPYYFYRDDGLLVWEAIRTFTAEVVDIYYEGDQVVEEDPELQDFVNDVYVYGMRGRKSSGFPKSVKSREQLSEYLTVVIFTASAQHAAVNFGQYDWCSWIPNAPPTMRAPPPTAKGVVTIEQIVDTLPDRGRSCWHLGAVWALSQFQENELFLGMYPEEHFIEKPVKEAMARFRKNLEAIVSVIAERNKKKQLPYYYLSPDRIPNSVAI
Method in brief: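 Enzyme source is the 100000g supernatant (S100) of insect cells overexpressing human 5-LO. Activity followed spectrophotometrically as 5-HPETE production. IC50 is the mean of at least two independent determinations unless the value came from a single titration.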

[2] = biological target: T2, Arachidonate 5-lipoxygenase-activating protein (Homo sapiens, UniProt P20292); assay: Inhibition of 5-lipoxygenase activating protein using human leukocyte membrane preparations
T2 sequence (P20292 whole entry): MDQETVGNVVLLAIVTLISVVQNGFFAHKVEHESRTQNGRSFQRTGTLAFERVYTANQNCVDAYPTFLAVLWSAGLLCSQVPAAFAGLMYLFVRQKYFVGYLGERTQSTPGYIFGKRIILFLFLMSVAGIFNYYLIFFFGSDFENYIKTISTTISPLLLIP
Method in brief: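 Binding assay on human leukocyte membrane preparations, measuring displacement of [¹²⁵I]-L-691,831 by drug. IC50 is the mean of at least two independent determinations unless the value came from a single titration.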

[3] = Bioavailability in rat; assay type: ADME, organism-based; settings: in vivo
Method in brief: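 Rats dosed with sodium salts, 20 mg/kg po in 1% methocel and 5 mg/kg iv in PEG 200 (n = 2); plasma profiles collected over 0–6 h. Bioavailability calculated as AUC_po/4 × AUC_iv.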

[4] = system: Rattus norvegicus; assay: Compound was tested for the inhibition of dyspnea in hyperreactive rats dosed at 5 mg/kg po; assay type: functional; settings: for inhibition in vivo at 5 mg/kg: Rattus norvegicus, po
Method in brief: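 Inbred hyperreactive rats (n = 6) pretreated with methysergide 3 μg/kg iv. Sodium salt given po in 1% or 0.5% methocel 2 h before ovalbumin antigen challenge. Read-out is percent inhibition of dyspnea duration versus litter mate-matched vehicle-treated controls.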

pIC50 [1]	bioavailability [3]	SMILES	inhibition in vivo at 5 mg/kg [4]	further results
7.26	–	CC1Cc2c(OCc3ccccn3)ccc3c2c(c(CSc2ccccc2C(=O)O)n3Cc2ccc(Cl)cc2)S1 (stereo not given)	–	pIC50 [2]: 6.12
7.00	–	CC1Cc2c(OCc3ccc4ccccc4n3)ccc3c2c(c(COc2ccccc2CC(=O)O)n3Cc2ccc(Cl)cc2)S1 (stereo not given)	–	pIC50 [2]: 7.49
7.15	–	CC1Cc2c(OCc3ccc4ccccc4n3)ccc3c2c(c(CSc2ccccc2C(=O)O)n3Cc2ccc(Cl)cc2)S1 (stereo not given)	–	pIC50 [2]: 7.14
7.40	–	CC1Cc2c(OCc3ccc(-c4ccccc4)cn3)ccc3c2c(c(CCOc2ccccc2CC(=O)O)n3Cc2cccc(Cl)c2)S1 (stereo not given)	–	–
7.64	44%	CC1Cc2c(OCc3ccc(-c4ccccc4)cn3)ccc3c2c(c(CCOc2ccccc2CC(=O)O)n3Cc2cccc(F)c2)S1 (stereo not given)	59%	–
6.89	–	CC1Cc2c(OCc3ccc(-c4ccccc4)cn3)ccc3c2c(c(CCOc2ccc(Cl)cc2C(=O)O)n3Cc2ccc(Cl)cc2)S1 (stereo not given)	–	–
–	–	CCC(OCCc1c2c3c(c(OCc4ccc(-c5ccccc5)cn4)ccc3n1Cc1ccc(Cl)cc1)CC(C)S2)C(=O)O (stereo not given)	50%	–
7.52	10%	CC1Cc2c(OCc3ccc(-c4ccccc4)cn3)ccc3c2c(c(CCSc2ccccc2C(=O)O)n3Cc2ccc(Cl)cc2)S1 (stereo not given)	–	–
7.59	35%	CC1Cc2c(OCc3ccc(-c4ccccc4)cn3)ccc3c2c(c(COc2ccccc2CC(=O)O)n3Cc2ccc(Cl)cc2)S1 (stereo not given)	27%	–
6.76	–	CC1Cc2c(OCc3cc4ccccc4cn3)ccc3c2c(c(CSc2ccccc2C(=O)O)n3Cc2ccc(Cl)cc2)S1 (stereo not given)	–	pIC50 [2]: 5.54
6.77	–	CC1Cc2c(OCc3ccc(-c4ccccc4)cn3)ccc3c2c(c(CCOc2cccc(C(=O)O)c2)n3Cc2ccc(Cl)cc2)S1 (stereo not given)	–	–
7.22	37%	CC1Cc2c(OCc3ccc(-c4ccccc4)cn3)ccc3c2c(c(CCOc2ccccc2C(=O)O)n3Cc2ccc(Cl)cc2)S1 (stereo not given)	42%	–
7.52	< 5%	CC1Cc2c(OCc3ccc(-c4ccccc4)cn3)ccc3c2c(c(CSc2ccccc2C(=O)O)n3Cc2ccc(Cl)cc2)S1 (stereo not given)	–	–
7.22	4%	CC1Cc2c(OCc3ccc(-c4ccccc4)cn3)ccc3c2c(c(CCOc2ccccc2CC(=O)O)n3Cc2ccc(F)cc2)S1 (stereo not given)	36%	–
6.44	–	CC1Cc2c(OCc3ccc(-c4ccccc4)cn3)ccc3c2c(c(CCc2ccccc2C(=O)O)n3Cc2ccc(Cl)cc2)S1 (stereo not given)	–	–
7.21	–	CC1Cc2c(OCc3ccc(-c4ccccc4)cn3)ccc3c2c(c(COCc2ccccc2C(=O)O)n3Cc2ccc(Cl)cc2)S1 (stereo not given)	–	–
7.28	–	COc1ccc(COc2ccc3c4c2CC(C)Sc4c(CSc2ccccc2C(=O)O)n3Cc2ccc(Cl)cc2)nc1 (stereo not given)	–	pIC50 [2]: 6.43
7.22	15%	CC1Cc2c(OCc3ccc(-c4ccccc4)cn3)ccc3c2c(c(CCOc2ccccc2CC(=O)O)n3Cc2ccc(Cl)cc2)S1 (stereo not given)	47%	–
7.74	–	CC1Cc2c(OCc3ccc(-c4ccccc4)cn3)ccc3c2c(c(COc2ccccc2CC(=O)O)n3Cc2cccc(Cl)c2)S1 (stereo in doubt; 14b)	74%	F [3]: 11%
7.02	–	CC1Cc2c(OCc3ccc(-c4ccccc4)cn3)ccc3c2c(c(COc2ccccc2CC(=O)O)n3Cc2cccc(Cl)c2)S1 (stereo in doubt; (+)14b)	–	–
8.00	–	CC1Cc2c(OCc3ccc(-c4ccccc4)cn3)ccc3c2c(c(COc2ccccc2CC(=O)O)n3Cc2cccc(Cl)c2)S1 (stereo in doubt; (-)14b)	–	F [3]: 32%; Inhibition ([4]; 5 mg/kg): 58%
< 5.00	–	CC(C)(C)Sc1c(CC(C)(C)C(=O)O)n(Cc2ccc(Cl)cc2)c2ccc(OCc3ccc4ccccc4n3)cc12 [QUIFLAPON]	–	pIC50 [2]: 8.80

SMILES	pIC50 [1]	bioavailability [3]	inhibition in vivo at 5 mg/kg [4]	further results
CC(C)c1ccc2c(c1)c(SC(C)(C)C)c(CC(C)(C)C(=O)O)n2Cc1ccc(Cl)cc1	< 8.00	–	–	–
